# Test results: ChEMBL document CHEMBL3392986, “Hydroxamic acids block replication of hepatitis C virus” (J Med Chem, 2015)
# Tests used:
# [1] = Therapeutic index, ratio of CC50 for human HuH7 cells to EC50 for HCV genotype 1b infected in human Huh7 cells
# Hepatitis C virus [2] = assay: Antiviral activity against HCV genotype 1b infected in human Huh7 cells after 3 days by luciferase reporter gene assay; assay type: functional, cell-based, Hepacivirus hominis; settings: Huh-7, 72 h
# [3] = Cytotoxicity against human HuH7 cells assessed as inhibition of cell viability after 3 days by CellTiter 96 assay
# [4] = Cytotoxicity against human HuH7 cells assessed as inhibition of cell viability at 10 uM after 3 days by CellTiter 96 assay; assay type: cell-based, Huh-7; settings: read-out: INH
# In short: (§1)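 Replicon cells plated at 6 X 10^3 per well and treated the next day with compound in DMSO, DMSO alone or nothing for three days at 37 °C/5% CO2. Viability measured by CellTiter 96 AQueous One, absorbance 450 nm. Percent inhibition is the average of triplicate wells.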
# Hepatitis C virus [5] = assay: Antiviral activity against HCV genotype 1b infected in human Huh7 cells at 10 uM after 3 days by luciferase reporter gene assay; assay type: functional, Hepacivirus hominis; settings: Huh-7, 72 h
# In short: (§2)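 Subgenomic luciferase replicon cells seeded at 6 X 10^3 per well. Next day, medium containing compound in DMSO, or DMSO alone, was added. After three days, luciferase read with ViViRen live-cell substrate. Percent inhibition is the triplicate average; 2mA served as control in single-dose runs.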
# [6] = Cytotoxicity against human HuH7 cells assessed as inhibition of cell viability at 1 uM after 3 days by CellTiter 96 assay; assay type: cell-based, Huh-7; settings: read-out: INH; in short: as §1
# Hepatitis C virus [7] = assay: Antiviral activity against HCV genotype 1b infected in human Huh7 cells at 1 uM after 3 days by luciferase reporter gene assay; assay type: functional, Hepacivirus hominis; settings: Huh-7, 72 h; in short: as §2
# Hepatitis C virus [8] = assay: Antiviral activity against HCV genotype 1b infected in human Huh7 cells assessed as reduction in viral RNA level at 0.5 uM after 3 days by RT-qPCR; assay type: functional, Hepacivirus hominis, Huh-7; design: scale not given: the % may be the effect or the level left; settings: in the assay text read “2 uM” for “0.5 uM”
# In short: (§3)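 Replicon-bearing Huh7 cells, 6 X 10^3 per well, exposed to compound in DMSO or DMSO alone for three days at 37 °C/5% CO2. Replicon RNA quantified by TaqMan Cells-to-CT RT-qPCR with NS5B primers/probe, using GAPDH in parallel wells as reference. Level relative to DMSO-treated cells calculated as 2-∆∆CT. Triplicate wells.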
# Hepatitis C virus [9] = assay: Antiviral activity against HCV genotype 1b infected in human Huh7 cells assessed as reduction in viral RNA level at 2 uM after 3 days by RT-qPCR; assay type: functional, Hepacivirus hominis, Huh-7; design: scale not given: the % may be the effect or the level left; in short: as §3
EC50 (Hepatitis C virus [2]) [µM],Structure (SMILES),selectivity ratio ([1]; HuH7 cells),CC50 at 72 h [3] [µM],"cytotoxicity at 72 h, 10 µM [4] [%]",inhibition at 10 µM (Hepatitis C virus [5]) [%],further results
0.12,O=C(/C=C/c1ccc(C(F)(F)F)cc1F)NO,117,14,–,–,–
2.4,O=C(NO)c1cc2cc([N+](=O)[O-])ccc2s1,14,34,–,–,–
–,Cc1ccc(/C=C/C(=O)NO)cc1,–,–,0,15,–
–,O=C(NO)c1cc2ccccc2[nH]1,–,–,7,45,–
–,O=C(NO)c1cc2ccccc2n1Cc1ccccc1,–,–,28,82,–
–,O=C(NO)c1cc2ccccc2n1-c1ccccc1,–,–,15,41,–
–,O=C(/C=C/c1cccnc1)NO,–,–,2,40,–
0.38,O=C(/C=C/c1ccc(C(F)(F)F)cn1)NO,34,13,–,–,–
1.4,O=C(NO)c1sc2ccccc2c1[S+]([O-])c1ccccc1 (stereo unspecified),> 36,> 50,–,–,–
0.21,COc1cc(NC(=O)CCCCCCC(=O)NO)ccc1-c1cnco1,12,2.6,–,–,–
6,O=C(/C=C/c1ccc(Cl)cc1)NO,> 8,> 50,–,–,–
0.45,O=C(/C=C/c1ccc([N+](=O)[O-])cc1)NO,64,29,–,–,–
1.4,Nc1ccccc1NC(=O)c1ccc(CNC(=O)OCc2cccnc2)cc1 [ENTINOSTAT],–,5.1,–,–,selectivity ratio ([1]; huh-7): 4
–,O=C(NO)c1c[nH]c2ccccc12,–,–,–,0,–
–,CS(=O)(=O)c1ccc(/C=C/C(=O)NO)cc1,–,–,0,93,"cytotoxicity at 72 h, 1 µM [6]: 0%; inhibition at 1 µM (Hepatitis C virus [7]): 30%"
–,O=C(NO)c1cn(-c2ccccc2)c2ccccc12,–,–,–,11,–
–,N#Cc1ccc(/C=C/C(=O)NO)cc1,–,–,18,99,"cytotoxicity at 72 h, 1 µM [6]: 16%; inhibition at 1 µM (Hepatitis C virus [7]): 45%"
–,CN1CCc2c(c3ccccc3n2Cc2ccc(C(=O)NO)cc2)C1 [TUBASTATIN A],–,–,70,97,–
1,O=C(NO)c1cc2ccccc2s1,28,28,–,–,–
–,O=C(/C=C/c1cccc(C(F)(F)F)c1)NO,–,–,6,43,–
1.8,COc1ccc(Cn2ccc3ccc(C(=O)NO)cc32)cc1,6,11,–,–,–
–,O=C(NO)c1cc2ccc(C(F)(F)F)cc2s1,–,–,13,83,"cytotoxicity at 72 h, 1 µM [6]: 4%; inhibition at 1 µM (Hepatitis C virus [7]): 0%"
–,Nc1ccccc1NC(=O)/C=C/c1ccc(C(F)(F)F)cc1,–,–,82,94,–
–,O=C(NCC1(c2nc(-c3ccccc3)cs2)CCOCC1)c1cccc(-c2noc(C(F)(F)F)n2)c1,–,–,21,22,–
–,O=C(C=C(c1ccccc1)c1ccccc1)NO,–,–,4,64,–
–,O=C(NO)c1cc2cc(C(F)(F)F)ccc2s1,–,–,0,94,"cytotoxicity at 72 h, 1 µM [6]: 10%; inhibition at 1 µM (Hepatitis C virus [7]): 16%"

EC50 (Hepatitis C virus [2]) [µM],Structure (SMILES),selectivity ratio ([1]; HuH7 cells),CC50 at 72 h [3] [µM],"cytotoxicity at 72 h, 10 µM [4] [%]",inhibition at 10 µM (Hepatitis C virus [5]) [%],further results
0.86,O=C(/C=C/c1ccccc1)NO,–,39,–,–,selectivity ratio ([1]; huh-7): 45
1.8,O=C(NO)c1cc2ccccc2o1,30,54,–,–,–
–,O=C(NO)c1cn(Cc2ccccc2)c2ccccc12,–,–,92,99,–
1.1,O=C(/C=C/c1ccc(C(F)(F)F)cc1Cl)NO,14,15,–,–,–
0.4,O=C(/C=C/c1ccc(C(F)(F)F)nc1)NO,48,19,–,–,–
–,COC(=O)/C=C/c1ccc(C(F)(F)F)cc1,–,–,1,0,–
–,NC(=O)/C=C/c1ccc(C(F)(F)F)cc1,–,–,1,6,–
–,O=C(O)c1sc2ccccc2c1S(=O)(=O)c1ccccc1,–,–,2,19,–
–,Cc1[nH]c2ccccc2c1CCNCc1ccc(/C=C/C(=O)NO)cc1 [PANOBINOSTAT],–,0.0035,–,–,–
–,O=C(/C=C/c1ccccn1)NO,–,–,1,58,–
0.69,O=C(NO)c1cc2cc(Cl)ccc2s1,39,27,–,–,Activity (Hepatitis C virus [8]): 75%; Activity (Hepatitis C virus [9]): 75%
–,O=C(NO)c1sc2ccccc2c1Sc1ccccc1,–,–,4,8,–
3.2,C/C(=C\C(=O)NO)c1ccccc1,18,59,–,–,–
–,COC(=O)c1sc2ccccc2c1S(=O)(=O)c1ccccc1,–,–,0,5,–
0.14,O=C(/C=C/c1ccc(C(F)(F)F)cc1)NO,178,25,–,–,–
0.54,O=C(/C=C/c1c(F)cc(C(F)(F)F)cc1F)NO,22,12,–,–,–
–,O=C(/C=C/c1ccccc1C(F)(F)F)NO,–,–,5,40,–
5.4,O=C(NO)c1ccc(C(F)(F)F)cc1,> 18,> 100,–,–,–
–,O=C(CCc1ccc(C(F)(F)F)cc1)NO,–,–,0,35,–
0.12,O=C(/C=C/c1cccc(S(=O)(=O)Nc2ccccc2)c1)NO [BELINOSTAT],–,0.68,–,–,selectivity ratio ([1]; huh-7): 6
–,O=C(O)/C=C/c1ccc(C(F)(F)F)cc1,–,–,0,19,–
–,O=C(/C=C/c1ccncc1)NO,–,–,0,20,–
0.078,O=C(/C=C/c1ccc(Cl)cc1Cl)NO [CINNAMIC ACID HYDROXAMATE],104,8.1,–,–,–
3.7,O=C(NO)c1cc2ccc([N+](=O)[O-])cc2s1,15,54,–,–,–
–,COc1ccc(/C=C/C(=O)NO)cc1,–,–,0,15,–
